# “Also recorded” adds a separate entry of the source.
# Legend:
# [1] = Clinical safety assessments; format: in vivo, healthy male participants (human); conditions: for tolerability: healthy participants, result in words
# How it was run: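 Healthy young males (18–40 y, BMI 18–35) got a single oral test compound dose of 40 mg/kg by weight, then a 400 mg/day antiretroviral for 13 days under daily directly observed treatment. They stayed inpatient ≥24 h before and after dosing (days 1–3, 15–17). Vital signs were checked and adverse events or symptoms monitored. Examination, biochemistry, haematology, urinalysis and ECG were done at screening.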
# [2] = patients pre‐exposed to rifampicin; cited from earlier work
# [3] = Effect of efavirenz on R‐ and S‐PZQ pharmacokinetics; format: in vivo, healthy male participants (human); conditions: for AUCt0‐tlast, Geo Mean / C max, Geo Mean / Clearance/F, Geo Mean / Elimination rate constant, Geo Mean / Half‐Life, Geo Mean / T max, Geo Mean / V d/F, Geo Mean / AUCinf, Geo Mean: plasma
# [4] = should be maintained for at least 4 h for efficacy; cited from earlier work
# [5] = Effect of ritonavir on R‐ and S‐PZQ pharmacokinetics; format: in vivo, healthy male participants (human); conditions: for AUCt0‐tlast, Geo Mean / C max, Geo Mean / Elimination rate constant, Geo Mean / Half‐Life, Geo Mean / T max, Geo Mean / V d/F, Geo Mean / AUCinf, Geo Mean / Clearance/F, Geo Mean: plasma; for effect of ritonavir on pharmacokinetics: result in words
# [6] = PZQ + Ritonavir (treatment): 40 mg/kg racemic PZQ after 100 mg ritonavir/day for 14 days
# [7] = PZQ + Ritonavir (treatment): 40 mg/kg racemic PZQ after 100 mg ritonavir/day for 14 days, 40 mg/kg
# [8] = PZQ alone (reference), single oral 40 mg/kg racemic PZQ, ritonavir arm
# [9] = PZQ alone (reference), single oral 40 mg/kg racemic PZQ, ritonavir arm, 40 mg/kg
# [10] = PZQ + Efavirenz (treatment): 40 mg/kg racemic PZQ after 400 mg efavirenz/day
# [11] = PZQ alone (reference), single oral 40 mg/kg racemic PZQ, efavirenz arm
compound,measurement,setting,value
"O=C(C1CCCCC1)N1CC(=O)N2CCc3ccccc3C2C1 (stereo not shown) [PZQ, praziquantel]",tolerability,[1],generally well tolerated
same,participants without detectable levels,[2],7 out of 10
same,attainment of the MEC (1 µg/mL for at least 4 h),"[3]; PZQ with efavirenz, result in words",all participants failed to attain the MEC for more than the minimum 4 h
same,minimum effective concentration (MEC),[4],1 µg/mL
O=C(C1CCCCC1)N1CC(=O)N2CCc3ccccc3[C@@H]2C1 [R‐Praziquantel],"AUCt0‐tlast, Geo Mean",[5]; [6],950.73 ng·h/mL
same,"C max, Geo Mean",[5]; [6],354.34 ng/mL
same,"Elimination rate constant, Geo Mean",[5]; [6],0.26 h⁻¹
same,"Half‐Life, Geo Mean",[5]; [6],2.71 h
same,"T max, Geo Mean",[5]; [6],1.53 h
same,"V d/F, Geo Mean",[5]; [6],8772.21 L
same,"AUCinf, Geo Mean",[5]; [7],1057.66 ng·h/mL
same,"Clearance/F, Geo Mean",[5]; [7],2241.23 L/h
same,"AUCinf, Difference observed",[5]; PZQ + ritonavir vs PZQ alone,17.62%
same,"AUCinf, Treatment/reference GMR",[5]; PZQ + ritonavir vs PZQ alone,104.41%
same,"AUCt0‐tlast, Difference observed",[5]; PZQ + ritonavir vs PZQ alone,22.8%
same,"AUCt0‐tlast, Treatment/reference GMR",[5]; PZQ + ritonavir vs PZQ alone,107.06%
same,"C max, Difference observed",[5]; PZQ + ritonavir vs PZQ alone,13.70%
same,"C max, Treatment/reference GMR",[5]; PZQ + ritonavir vs PZQ alone,114.88%
same,"Clearance/F, Difference observed",[5]; PZQ + ritonavir vs PZQ alone,4.36%
same,"Elimination rate constant, Difference observed",[5]; PZQ + ritonavir vs PZQ alone,26.08%
same,"Half‐Life, Difference observed",[5]; PZQ + ritonavir vs PZQ alone,−28.64%
same,"T max, Difference observed",[5]; PZQ + ritonavir vs PZQ alone,−15.46%
same,"V d/F, Difference observed",[5]; PZQ + ritonavir vs PZQ alone,−15.74%
same,effect of ritonavir on pharmacokinetics,"[5]; PZQ + ritonavir vs PZQ alone, listed as R‐PZQ",no significant effect; also recorded: did not have a significant inhibitory effect
same,"AUCt0‐tlast, Geo Mean",[5]; [8],888.02 ng·h/mL
same,"C max, Geo Mean",[5]; [8],308.44 ng/mL
same,"Elimination rate constant, Geo Mean",[5]; [8],0.19 h⁻¹
same,"Half‐Life, Geo Mean",[5]; [8],3.57 h
same,"T max, Geo Mean",[5]; [8],1.69 h
same,"V d/F, Geo Mean",[5]; [8],12034.61 L
same,"AUCinf, Geo Mean",[5]; [9],1012.96 ng·h/mL
same,"Clearance/F, Geo Mean",[5]; [9],2340.12 L/h
same,"AUCt0‐tlast, Geo Mean",[3]; [10],248.02 ng·h/mL
same,"C max, Geo Mean",[3]; [10],104.32 ng/mL
same,"Clearance/F, Geo Mean",[3]; [10],8449.32 L/h
same,"Elimination rate constant, Geo Mean",[3]; [10],0.25 h⁻¹
same,"Half‐Life, Geo Mean",[3]; [10],2.76 h
same,"T max, Geo Mean",[3]; [10],1.64 h
same,"V d/F, Geo Mean",[3]; [10],33637.78 L
same,"AUCinf, Geo Mean","[3]; PZQ + Efavirenz (treatment): 40 mg/kg racemic PZQ after 400 mg efavirenz/day, 40 mg/kg",281.43 ng·h/mL
same,"AUCinf, Difference observed",[3]; PZQ + efavirenz vs PZQ alone,−74.36%
same,"AUCinf, Treatment/reference GMR",[3]; PZQ + efavirenz vs PZQ alone,23.20%
same,"AUCt0‐tlast, Difference observed",[3]; PZQ + efavirenz vs PZQ alone,−76.90%
same,"AUCt0‐tlast, Treatment/reference GMR",[3]; PZQ + efavirenz vs PZQ alone,21.75%
same,"C max, Difference observed",[3]; PZQ + efavirenz vs PZQ alone,−82.52%
same,"C max, Treatment/reference GMR",[3]; PZQ + efavirenz vs PZQ alone,21.21%
same,"Clearance/F, Difference observed",[3]; PZQ + efavirenz vs PZQ alone,546.74%
same,"Elimination rate constant, Difference observed",[3]; PZQ + efavirenz vs PZQ alone,3.45%
same,"Half‐Life, Difference observed",[3]; PZQ + efavirenz vs PZQ alone,17.63%
same,"T max, Difference observed",[3]; PZQ + efavirenz vs PZQ alone,−18.22%
same,"V d/F, Difference observed",[3]; PZQ + efavirenz vs PZQ alone,280.92%
same,reduction in AUCinf (exposure) by efavirenz,[3]; PZQ + efavirenz vs PZQ alone,4 fold
same,"AUCinf, Geo Mean",[3]; [11],1213.15 ng·h/mL
same,"AUCt0‐tlast, Geo Mean",[3]; [11],1140.41 ng·h/mL
same,"C max, Geo Mean",[3]; [11],491.78 ng/mL
same,"Clearance/F, Geo Mean",[3]; [11],1960.10 L/h
same,"Elimination rate constant, Geo Mean",[3]; [11],0.26 h⁻¹
same,"Half‐Life, Geo Mean",[3]; [11],2.66 h
same,"T max, Geo Mean",[3]; [11],1.88 h
same,"V d/F, Geo Mean",[3]; [11],7507.98 L
same,change in the T max when co‐administered with efavirenz,[3]; result in words,no change
CC(C)c1nc(CN(C)C(=O)N[C@H](C(=O)N[C@@H](Cc2ccccc2)C[C@H](O)[C@H](Cc2ccccc2)NC(=O)OCc2cncs2)C(C)C)cs1 [ritonavir],tolerability,[1],generally well tolerated
O=C1Nc2ccc(Cl)cc2[C@@](C#CC2CC2)(C(F)(F)F)O1 [efavirenz],participants with mild dizziness,"[1]; efavirenz group, symptoms disappearing by day 5",33%
O=C(C1CCCCC1)N1CC(=O)N2CCc3ccccc3[C@H]2C1 [S‐Praziquantel],"AUCinf, Geo Mean",[5]; [6],7291.05 ng·h/mL
same,"AUCt0‐tlast, Geo Mean",[5]; [6],7083.71 ng·h/mL
same,"Clearance/F, Geo Mean",[5]; [6],325.12 L/h
same,"Elimination rate constant, Geo Mean",[5]; [6],0.38 h⁻¹
same,"Half‐Life, Geo Mean",[5]; [6],1.81 h
same,"T max, Geo Mean",[5]; [6],1.60 h
same,"V d/F, Geo Mean",[5]; [6],847.06 L
same,"C max, Geo Mean",[5]; [7],2336.96 ng/mL
same,"AUCinf, Difference observed",[5]; PZQ + ritonavir vs PZQ alone,69.84%
same,"AUCinf, Treatment/reference GMR",[5]; PZQ + ritonavir vs PZQ alone,175.49%
same,"AUCt0‐tlast, Difference observed",[5]; PZQ + ritonavir vs PZQ alone,71.88%
same,"AUCt0‐tlast, Treatment/reference GMR",[5]; PZQ + ritonavir vs PZQ alone,178.30%
same,"C max, Difference observed",[5]; PZQ + ritonavir vs PZQ alone,88.41%
same,"Clearance/F, Difference observed",[5]; PZQ + ritonavir vs PZQ alone,−44.37%
same,"Elimination rate constant, Difference observed",[5]; PZQ + ritonavir vs PZQ alone,34.38%
same,"Half‐Life, Difference observed",[5]; PZQ + ritonavir vs PZQ alone,−19.25%
same,"T max, Difference observed",[5]; PZQ + ritonavir vs PZQ alone,−24.58%
same,"V d/F, Difference observed",[5]; PZQ + ritonavir vs PZQ alone,−55.79%
same,effect of ritonavir on pharmacokinetics,[5]; PZQ + ritonavir vs PZQ alone,significant effect
same,"AUCinf, Geo Mean",[5]; [8],4154.79 ng·h/mL
same,"AUCt0‐tlast, Geo Mean",[5]; [8],3972.89 ng·h/mL
same,"Clearance/F, Geo Mean",[5]; [8],570.54 L/h
same,"Elimination rate constant, Geo Mean",[5]; [8],0.31 h⁻¹
same,"Half‐Life, Geo Mean",[5]; [8],2.25 h
same,"T max, Geo Mean",[5]; [8],2.20 h
same,"V d/F, Geo Mean",[5]; [8],1847.59 L
same,"C max, Geo Mean",[5]; [9],1174.93 ng/mL
same,"AUCinf, Geo Mean",[3]; [10],871.84 ng·h/mL
same,"AUCt0‐tlast, Geo Mean",[3]; [10],826.17 ng·h/mL
same,"C max, Geo Mean",[3]; [10],329.98 ng/mL
same,"Clearance/F, Geo Mean",[3]; [10],2727.44 L/h
same,"Elimination rate constant, Geo Mean",[3]; [10],0.35 h⁻¹
same,"Half‐Life, Geo Mean",[3]; [10],2.00 h
same,"T max, Geo Mean",[3]; [10],1.81 h
same,"V d/F, Geo Mean",[3]; [10],7887.36 L
same,"AUCinf, Difference observed",[3]; PZQ + efavirenz vs PZQ alone,−75.26%
same,"AUCt0‐tlast, Difference observed",[3]; PZQ + efavirenz vs PZQ alone,−75.16%
same,"AUCt0‐tlast, Treatment/reference GMR",[3]; PZQ + efavirenz vs PZQ alone,15.26%
same,"C max, Difference observed",[3]; PZQ + efavirenz vs PZQ alone,−76.85%
same,"Clearance/F, Difference observed",[3]; PZQ + efavirenz vs PZQ alone,950.27%
same,"Elimination rate constant, Difference observed",[3]; PZQ + efavirenz vs PZQ alone,11.76%
same,"Half‐Life, Difference observed",[3]; PZQ + efavirenz vs PZQ alone,−15.83%
same,"T max, Difference observed",[3]; PZQ + efavirenz vs PZQ alone,−25.48%
same,"V d/F, Difference observed",[3]; PZQ + efavirenz vs PZQ alone,757.72%
same,"AUCt0‐tlast, Geo Mean",[3]; [11],5413.80 ng·h/mL
same,"C max, Geo Mean",[3]; [11],1991.32 ng/mL
same,"Clearance/F, Geo Mean",[3]; [11],419.40 L/h
same,"Elimination rate constant, Geo Mean",[3]; [11],0.31 h⁻¹
same,"Half‐Life, Geo Mean",[3]; [11],2.27 h
same,"T max, Geo Mean",[3]; [11],2.42 h
same,"V d/F, Geo Mean",[3]; [11],1373.82 L
same,"AUCinf, Geo Mean","[3]; PZQ alone (reference), single oral 40 mg/kg racemic PZQ, efavirenz arm, 40 mg/kg",5669.77 ng·h/mL
